The subject of data set [1] is HCT-116. The experiment in a line: Downregulation of SF2 mRNA expression in human HCT-116 cells at 100 to 500 nM incubated for 24 hrs by qRT-PCR analysis. The note with it: dose 100-500 nM. Type of data set: functional, cell-based. The method in brief:
(§1)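 HCT-116 cells in supplemented McCoy's 5a with 0.5% DMSO, treated 24 h at 100, 250 or 500 nM; untreated cells as control. Total RNA isolated, 1 µg DNase I-treated, reverse transcribed. qPCR on 5 ng cDNA with 2.5 µM each primer, 40 cycles of 95 °C 30 s, 55 °C 60 s, 72 °C 60 s. Splice-event primers for intron retention or exon skipping; SF2 primers measure total expression. 2^-CT method relative to GAPDH, untreated set at 1.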
(Real-time PCR tracks product formation cycle by cycle.)

Data set [2] has as its system HCT-116. The experiment in a line: Downregulation of PLK-1 mRNA expression in human HCT-116 cells at 100 to 500 nM incubated for 24 hrs by qRT-PCR analysis. In kind it is functional, cell-based. The note with it: dose 100-500 nM. The method in brief: as §1
Data set [3] in a line: Cytotoxicity against human HCT-116 cells assessed as cell growth inhibition incubated for 72 hrs by MTS assay. Type of data set: toxicity, cell-based. The method in brief: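 HCT-116 cells (ATCC; split every other day, no more than five generations, mycoplasma-tested) plated at 5 × 10³ cells/well in supplemented McCoy's 5a and grown 24 h at 37 °C, 5% CO₂. Compound added from DMSO (0.5% DMSO final) for 72 h. Cells washed with PBS, MTS reagent added for 2 h at 37 °C, A490 read against A690. GI₅₀ fitted from dose curves of 3 biological replicates.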

Data set [4] relates to HCT-116. The experiment in a line: Cytotoxicity against human HCT-116 cells assessed as reduction in cell viability at 2.6 uM incubated for 4 hrs by MTS assay. In kind it is toxicity, cell-based. The note with it: hct-116, 4 h. In general terms: Tetrazolium dyes change colour on reduction, which living cells bring about.
Data set [5] relates to HCT-116. The experiment in a line: Cytotoxicity against human HCT-116 cells assessed as reduction in cell viability at 500 nM incubated for 24 hrs by MTS assay. Type of data set: toxicity, cell-based. The note with it: hct-116, 24 h, 0.5 µM. The method in brief:
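HCT-116 cells plated at 5 × 10³ cells/well in supplemented McCoy's 5a and grown 24 h at 37 °C, 5% CO₂. Compound given at 500 nM, the top dose of the 24 h splicing series, in 0.5% DMSO for 24 h. Cells washed with PBS, MTS reagent added for 2 h at 37 °C, A490 read against A690.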

Data set [6] relates to DNAJB1 pre-mRNA. The experiment in a line: Modulation of splicing in DNAJB1 pre-mRNA in human HCT-116 cells assessed as intron 2 retention at 100 to 500 nM incubated for 24 hrs by qRT-PCR analysis. Type of data set: functional, cell-based. The note with it: dose 100-500 nM. The method in brief: as §1
Data set [7] relates to SF3A3 pre-mRNA. The experiment in a line: Modulation of splicing in SF3A3 pre-mRNA in human HCT-116 cells assessed as intron 5 retention level at 2.6 uM incubated for 4 hrs by qRT-PCR analysis. Type of data set: functional, cell-based. The note with it: filed as modulator.
The test system of data set [8] is SF3B1 pre-mRNA. The experiment in a line: Modulation of splicing in SF3B1 pre-mRNA in human HCT-116 cells assessed as intron 13 retention level at 2.6 uM incubated for 4 hrs by qRT-PCR analysis. In kind it is functional, cell-based. The note with it: filed as modulator. The method in brief:
(§2)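 HCT-116 cells in supplemented McCoy's 5a, compound added from DMSO stock to a final 0.5% DMSO, 4 h at a single standardized concentration per analogue. Total RNA isolated and DNase-treated (1 µg). qPCR used 2.5 µM each primer on 5 ng cDNA, 40 cycles. Intron retention was computed by the 2^-CT method relative to GAPDH and expressed versus untreated cells set to 1.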

For data set [9], the system named is DNAJB1 pre-mRNA. The experiment in a line: Modulation of splicing in DNAJB1 pre-mRNA in human HCT-116 cells assessed as intron 2 retention level at 2.6 uM incubated for 4 hrs by qRT-PCR analysis. Type of data set: functional, cell-based. The note with it: filed as modulator.
The test system of data set [10] is SF3A1 pre-mRNA. The experiment in a line: Modulation of splicing in SF3A1 pre-mRNA in human HCT-116 cells assessed as intron 6 retention level at 2.6 uM incubated for 4 hrs by qRT-PCR analysis. In kind it is functional, cell-based. The note with it: filed as modulator.
The test system of data set [11] is SF3B2 pre-mRNA. The experiment in a line: Modulation of splicing in SF3B2 pre-mRNA in human HCT-116 cells assessed as intron 10 retention level at 2.6 uM incubated for 4 hrs by qRT-PCR analysis. Type of data set: functional, cell-based. The note with it: filed as modulator. The method in brief: as §2
Data set [12] has as its system HCT-116. The experiment in a line: Downregulation of SF3 mRNA expression in human HCT-116 cells at 2.6 uM incubated for 4 hrs by qRT-PCR analysis. Type of data set: functional, cell-based.
Data set [13] concerns SF3A3 pre-mRNA. The experiment in a line: Modulation of splicing in SF3A3 pre-mRNA in human HCT-116 cells assessed as intron 5 retention at 100 to 500 nM incubated for 24 hrs by qRT-PCR analysis. In kind it is functional, cell-based. The note with it: filed as modulator, dose 100-500 nM. An outline of the steps:
as §1

Data set [14] deals with SF3B2 pre-mRNA. The experiment in a line: Modulation of splicing in SF3B2 pre-mRNA in human HCT-116 cells assessed as intron 10 retention at 100 to 500 nM incubated for 24 hrs by qRT-PCR analysis. Type of data set: functional, cell-based. The note with it: dose 100-500 nM. The method in brief: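 HCT-116 cells in supplemented McCoy's 5a with 0.5% final DMSO were treated for 24 h at 100, 250 or 500 nM. Total RNA isolated and DNase-treated (1 µg). qPCR used 2.5 µM each primer on 5 ng cDNA, 40 cycles. Intron retention was computed by the 2^-CT method relative to GAPDH and expressed versus untreated cells set to 1.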

The subject of data set [15] is HCT-116. The experiment in a line: Effect on AURKA mRNA expression in human HCT-116 cells at 100 to 500 nM incubated for 24 hrs by qRT-PCR analysis. The note with it: dose 100-500 nM. Type of data set: functional, cell-based. An outline of the steps: as §1
Data set [16] concerns HCT-116. The experiment in a line: Cytotoxicity against human HCT-116 cells assessed as reduction in cell viability at 750 nM incubated for 4 hrs by MTS assay. Type of data set: toxicity, cell-based. The note with it: hct-116, 4 h, 0.75 µM.
The subject of data set [17] is SF3A3 pre-mRNA. The experiment in a line: Modulation of splicing in SF3A3 pre-mRNA in human HCT-116 cells assessed as intron 5 retention level at 750 nM incubated for 4 hrs by qRT-PCR analysis. The note with it: filed as modulator. In kind it is functional, cell-based.
Data set [18] deals with SF3B1 pre-mRNA. The experiment in a line: Modulation of splicing in SF3B1 pre-mRNA in human HCT-116 cells assessed as intron 13 retention level at 750 nM incubated for 4 hrs by qRT-PCR analysis. In kind it is functional, cell-based. The note with it: filed as modulator. An outline of the steps: as §2
In data set [19] the test system is DNAJB1 pre-mRNA. The experiment in a line: Modulation of splicing in DNAJB1 pre-mRNA in human HCT-116 cells assessed as intron 2 retention level at 750 nM incubated for 4 hrs by qRT-PCR analysis. In kind it is functional, cell-based. The note with it: filed as modulator.
Data set [20] has as its system SF3A1 pre-mRNA. The experiment in a line: Modulation of splicing in SF3A1 pre-mRNA in human HCT-116 cells assessed as intron 6 retention level at 750 nM incubated for 4 hrs by qRT-PCR analysis. In kind it is functional, cell-based. The note with it: filed as modulator.
Data set [21] concerns SF3B2 pre-mRNA. The experiment in a line: Modulation of splicing in SF3B2 pre-mRNA in human HCT-116 cells assessed as intron 10 retention level at 750 nM incubated for 4 hrs by qRT-PCR analysis. In kind it is functional, cell-based. The note with it: filed as modulator. The method in brief: as §2
Another data set deals with AURKA pre-mRNA. The experiment in a line: Modulation of splicing in AURKA pre-mRNA in human HCT-116 cells assessed as effect on exon 4 skipping at 750 nM incubated for 4 hrs by qRT-PCR analysis. In kind it is functional, cell-based. The note with it: filed as modulator.

Each structure is given as a SMILES string. The source made the active and inactive calls. The rule behind the calls is not given here.

The term GI50 denotes the concentration that inhibits growth by half. On to `CC[C@H](OC)[C@@H](C)[C@H]1O[C@@H]1[C@@H](O)[C@H](C)/C=C/C=C(\C)[C@H]1OC(=O)C[C@@H](O)CC[C@@](C)(O)[C@@H](OC(C)=O)/C=C/[C@@H]1C`, for which the result in the data set on HCT-116 [1], in the data set with DNAJB1 pre-mRNA [6] and in the data set with SF3B2 pre-mRNA [14] was inactive. Further, the result with HCT-116 [2], with HCT-116 [12], in the data set on SF3A3 pre-mRNA [13] and in the data set on HCT-116 [15] was Active. The GI50 at 72 h in [3] worked out at 143 nM. Also, the Activity entry with HCT-116 [4] was “Non-Toxic”; in the data set on HCT-116 [5], “Non-Toxic”; in the data set with SF3A3 pre-mRNA [7] it was less than 3; with SF3B1 pre-mRNA [8], less than 3; with DNAJB1 pre-mRNA [9], greater than 3; in the data set with SF3A1 pre-mRNA [10], greater than 3. The Activity with SF3B2 pre-mRNA [11] was greater than 3.
Consider `CC[C@H](OC)[C@@H](C)[C@H]1O[C@@H]1[C@@H](OC)[C@H](C)/C=C/C=C(\C)[C@H]1OC(=O)C[C@H](O)CC[C@@](C)(O)[C@@H](OC(C)=O)/C=C/[C@@H]1C`, for which the GI50 at 72 h in [3] stood at 40.5 nM. Besides, the Activity result with HCT-116 [16] is “Non-Toxic”; in the data set on SF3A3 pre-mRNA [17], less than 3; in the data set on SF3B1 pre-mRNA [18] it was less than 3; in the data set on DNAJB1 pre-mRNA [19], greater than 3; in the data set with SF3A1 pre-mRNA [20], greater than 3; in the data set on SF3B2 pre-mRNA [21], greater than 3. The result in the data set with AURKA pre-mRNA was Active.

Values taken from ChEMBL document CHEMBL5338772, “Stereochemical Control of Splice Modulation in FD-895 Analogues” (J Med Chem, 2023).
